According to ChEMBL document CHEMBL4715843, “NO-releasing STAT3 inhibitors suppress BRAF-mutant melanoma growth” (Eur J Med Chem, 2020):
The source made the active and inactive calls. The calls are words filed in the database; no cut-off is given here.

What was measured:
[1] = biological target: T1, Signal transducer and activator of transcription 3 (Homo sapiens, UniProt P40763); experiment: Inhibition of IRDY 700 oligonucleotide binding to STAT3 in human A-375 cell nuclear extract measured after overnight incubation by electrophoretic mobility shift assay; details: dose 10-25 µM
T1 sequence (P40763 whole entry): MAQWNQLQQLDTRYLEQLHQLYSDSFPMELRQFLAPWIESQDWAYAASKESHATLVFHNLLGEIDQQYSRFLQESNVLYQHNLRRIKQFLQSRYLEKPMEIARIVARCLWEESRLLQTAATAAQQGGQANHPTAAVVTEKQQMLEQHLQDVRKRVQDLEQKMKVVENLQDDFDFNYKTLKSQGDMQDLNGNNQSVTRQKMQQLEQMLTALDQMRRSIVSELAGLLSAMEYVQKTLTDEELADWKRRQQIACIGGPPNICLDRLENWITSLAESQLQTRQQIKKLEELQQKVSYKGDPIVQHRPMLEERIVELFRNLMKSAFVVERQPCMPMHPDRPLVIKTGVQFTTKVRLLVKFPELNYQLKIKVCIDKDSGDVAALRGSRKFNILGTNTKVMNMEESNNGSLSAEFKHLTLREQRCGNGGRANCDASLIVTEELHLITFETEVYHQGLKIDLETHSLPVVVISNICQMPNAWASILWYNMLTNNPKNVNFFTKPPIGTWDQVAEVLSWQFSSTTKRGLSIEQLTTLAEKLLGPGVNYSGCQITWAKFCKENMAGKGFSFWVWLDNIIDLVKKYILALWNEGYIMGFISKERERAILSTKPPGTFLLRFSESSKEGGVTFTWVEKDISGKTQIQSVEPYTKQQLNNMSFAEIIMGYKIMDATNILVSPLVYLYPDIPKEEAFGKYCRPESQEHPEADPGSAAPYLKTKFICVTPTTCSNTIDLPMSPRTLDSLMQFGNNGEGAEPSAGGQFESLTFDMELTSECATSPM
Summary of the method: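 A375 cells were treated overnight with inhibitor doses or DMSO in full RPMI. Nuclear extracts were prepared by low-salt lysis followed by high-salt extraction, with protease and phosphatase inhibitors. EMSA used 5 µg extract per reaction with IRDye 700 STAT3 consensus oligo; competitor and mutant oligos served as controls, and a STAT3-immunoprecipitated extract was included.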

[2] = test system: HFF; experiment: Cytotoxicity against HFF assessed as inhibition of cell proliferation by MTS assay; assay type: cell-based, Homo sapiens; details: Homo sapiens, HFF; read-out: IC50
[3] = Drug metabolism in pH 7.4 phosphate buffer assessed as nitric oxide release at 100 uM measured after 2 hrs by Griess reagent based colorimetric method
Summary of the method: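 Compound at 100 µM was held at room temperature in pH 7.4 phosphate buffer with 5 mM DTT and 2% DMSO for 2 or 48 h. Griess reagent was added, and after 30 min absorbance was read at 548 nm. NO release (mol NO/mol compound) was derived from a sodium nitrite calibration curve.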

[4] = test system: A-375; experiment: Cell cycle arrest in human A-375 cells assessed as accumulation at S-phase at 25 uM measured after 24 hrs by […] (reference value: 33.6 to 33.7%); assay type: functional
[5] = biological target: T1, Signal transducer and activator of transcription 3; experiment: Inhibition of STAT3 in human SB-590885-resistant 451Lu cells assessed as reduction in STAT3 transcriptional activity measured after 12 hrs by Dual-luciferase reporter gene assay
Summary of the method: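 Cells co-transfected with inducible STAT3-responsive firefly luciferase and constitutive Renilla luciferase constructs (40:1) using Lipofectamine 3000. After 48 h, dose series in DMSO vehicle applied for 12 h, followed by dual-luciferase readout. Firefly signal normalized to Renilla and compared with untreated cells. Run in triplicate; IC50 taken from dose–response curves.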

[6] = biological target: T1, Signal transducer and activator of transcription 3; experiment: Inhibition of STAT3 phosphorylation at Y705 residue in human SB-590885-resistant 451Lu cells measured after 12 hrs by Western blot analysis; details: dose 10-25 µM
Summary of the method: (§1)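 451 Lu and MEL 1617 pairs, sensitive and resistant; resistant lines maintained in RPMI with 1 µM PLX4720. Treated with 10 and 25 µM for 12 h versus DMSO. Lysates (60 µg protein, 10% SDS-PAGE) immunoblotted for Ser727- and Tyr705-phospho-STAT3, total STAT3, total PAX3, with actin.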

[7] = Antiproliferative activity against human SB-590885-resistant MEL1617 cells assessed as reduction in cell viability measured after 48 hrs by MTS assay; assay type: functional, cell-based; details: Homo sapiens, MEL1617, 48 h; read-out: IC50
Summary of the method: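 Melanoma lines were grown in RPMI-1640 with Glutamax at 37 °C and 5% CO2. The resistant 451 Lu-R and MEL 1617-R sublines were maintained with 1 µM PLX4720. Cells were incubated with vehicle or inhibitor over a dose range, and viability was read by MTS assay in triplicate.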

[8] = biological target: Signal transducer and activator of transcription 5A (Homo sapiens) (UniProt P42229); experiment: Inhibition of STAT5 phosphorylation at Y694 residues in human A-375 cells at 50 uM after 20 hrs by Western blotting analysis; assay type: cell-based
Sequence of Signal transducer and activator of transcription 5A (Homo sapiens) (P42229 whole entry): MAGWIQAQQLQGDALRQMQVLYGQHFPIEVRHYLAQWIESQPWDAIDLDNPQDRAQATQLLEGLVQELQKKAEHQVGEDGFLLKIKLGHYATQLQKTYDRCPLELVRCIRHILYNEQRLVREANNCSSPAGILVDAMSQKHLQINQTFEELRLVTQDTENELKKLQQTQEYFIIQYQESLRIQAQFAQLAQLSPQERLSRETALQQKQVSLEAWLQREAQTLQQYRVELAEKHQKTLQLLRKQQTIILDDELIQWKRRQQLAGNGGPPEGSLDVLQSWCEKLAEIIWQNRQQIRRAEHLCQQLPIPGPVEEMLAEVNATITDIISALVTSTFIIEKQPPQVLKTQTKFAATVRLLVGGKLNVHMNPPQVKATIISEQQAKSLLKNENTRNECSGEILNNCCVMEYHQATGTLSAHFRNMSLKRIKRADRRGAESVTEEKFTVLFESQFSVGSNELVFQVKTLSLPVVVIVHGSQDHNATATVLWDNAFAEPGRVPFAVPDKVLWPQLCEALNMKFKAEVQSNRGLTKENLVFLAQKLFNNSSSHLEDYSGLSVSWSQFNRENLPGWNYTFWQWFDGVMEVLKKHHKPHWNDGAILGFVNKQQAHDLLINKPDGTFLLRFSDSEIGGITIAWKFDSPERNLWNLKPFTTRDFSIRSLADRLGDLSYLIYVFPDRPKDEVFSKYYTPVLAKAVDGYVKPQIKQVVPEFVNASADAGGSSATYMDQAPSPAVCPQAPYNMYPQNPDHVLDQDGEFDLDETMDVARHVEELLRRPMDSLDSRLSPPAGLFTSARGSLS
Summary of the method: (§2)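 A375 cells exposed to a dose range of inhibitor for 20 h (overnight), up to 50 µM; lysates immunoblotted for phospho-STAT1 Y701, phospho-STAT5 Y694 and phospho-STAT6 Y641, with actin and/or vinculin as loading controls.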

[9] = test system: A-375; experiment: Cytotoxicity against human A-375 cells assessed as inhibition of cell proliferation measured after 48 hrs by MTS assay; assay type: functional, cell-based; details: A-375, 48 h
Summary of the method: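 Cells were exposed to a dose range of inhibitor for 48 h, and viability was read by MTS assay in triplicate. GI50 was taken as the concentration giving 50% growth inhibition, averaged from three independent experiments. A375 was cultured in RPMI-1640 with Glutamax. A549 and NCI-H157 were kept in RPMI-1640, and MIA PaCa-2 and U87-MG in DMEM.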

[10] = biological target: Mitogen-activated protein kinase; ERK1/ERK2 (Homo sapiens) (UniProt P27361+P28482); experiment: Inhibition of ERK1/2 phosphorylation in human A-375 cells at 5 to 50 uM after 12 hrs by Western blotting analysis; assay type: cell-based; details: dose 5-50 µM
Sequence of Mitogen-activated protein kinase; ERK1/ERK2 (Homo sapiens) (P27361 whole entry, looked up): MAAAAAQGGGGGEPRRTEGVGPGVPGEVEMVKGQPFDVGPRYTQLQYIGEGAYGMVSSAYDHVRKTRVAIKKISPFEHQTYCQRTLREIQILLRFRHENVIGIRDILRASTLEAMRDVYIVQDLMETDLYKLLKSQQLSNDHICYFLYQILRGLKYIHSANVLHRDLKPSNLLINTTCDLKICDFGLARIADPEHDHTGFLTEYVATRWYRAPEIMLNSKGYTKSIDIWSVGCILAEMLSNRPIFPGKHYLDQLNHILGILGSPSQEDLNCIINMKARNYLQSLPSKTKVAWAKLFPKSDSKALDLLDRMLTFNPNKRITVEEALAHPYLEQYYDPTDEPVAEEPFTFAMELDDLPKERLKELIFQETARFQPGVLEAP
Sequence of Mitogen-activated protein kinase; ERK1/ERK2 (Homo sapiens) (P28482 whole entry, looked up): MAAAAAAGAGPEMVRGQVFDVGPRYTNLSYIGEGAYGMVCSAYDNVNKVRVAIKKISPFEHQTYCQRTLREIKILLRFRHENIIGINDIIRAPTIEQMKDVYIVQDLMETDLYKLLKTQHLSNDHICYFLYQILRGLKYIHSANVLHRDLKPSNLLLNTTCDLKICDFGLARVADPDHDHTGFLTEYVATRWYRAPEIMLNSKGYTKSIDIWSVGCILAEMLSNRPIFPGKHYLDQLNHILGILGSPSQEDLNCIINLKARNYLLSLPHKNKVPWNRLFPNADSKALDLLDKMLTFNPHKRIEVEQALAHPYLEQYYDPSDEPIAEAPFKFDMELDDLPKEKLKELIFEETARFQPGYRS

[11] = test system: A-375; experiment: Inhibition of colony formation in human A-375 cells measured over 10 days by crystal violet staining based assay; assay type: functional, cell-based; details: dose 0.1-10 µM, time 10.0 day
Summary of the method: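 A375 cells seeded at 2500/well in RPMI with 5% FBS, settled overnight, then given a dose series and grown 14 days (10 days in the results text). Fixed in 4% paraformaldehyde for 15 min, stained with 0.2% crystal violet in 20% methanol for 10 min, washed and imaged. Experiment run twice.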

[12] = biological target: T1, Signal transducer and activator of transcription 3; experiment: Inhibition of STAT3 phosphorylation at Y705 residue in human SB-590885-sensitive MEL1617 cells at 10 to 25 uM measured after 12 hrs by Western blot analysis; assay type: cell-based; details: dose 10-25 µM; summary of the method: as §1
[13] = biological target: Signal transducer and activator of transcription 6 (Homo sapiens) (UniProt P42226); experiment: Inhibition of STAT6 phosphorylation at Y641 residues in human A-375 cells at 50 uM after 20 hrs by Western blotting analysis; assay type: cell-based; summary of the method: as §2
Sequence of Signal transducer and activator of transcription 6 (Homo sapiens) (P42226 whole entry): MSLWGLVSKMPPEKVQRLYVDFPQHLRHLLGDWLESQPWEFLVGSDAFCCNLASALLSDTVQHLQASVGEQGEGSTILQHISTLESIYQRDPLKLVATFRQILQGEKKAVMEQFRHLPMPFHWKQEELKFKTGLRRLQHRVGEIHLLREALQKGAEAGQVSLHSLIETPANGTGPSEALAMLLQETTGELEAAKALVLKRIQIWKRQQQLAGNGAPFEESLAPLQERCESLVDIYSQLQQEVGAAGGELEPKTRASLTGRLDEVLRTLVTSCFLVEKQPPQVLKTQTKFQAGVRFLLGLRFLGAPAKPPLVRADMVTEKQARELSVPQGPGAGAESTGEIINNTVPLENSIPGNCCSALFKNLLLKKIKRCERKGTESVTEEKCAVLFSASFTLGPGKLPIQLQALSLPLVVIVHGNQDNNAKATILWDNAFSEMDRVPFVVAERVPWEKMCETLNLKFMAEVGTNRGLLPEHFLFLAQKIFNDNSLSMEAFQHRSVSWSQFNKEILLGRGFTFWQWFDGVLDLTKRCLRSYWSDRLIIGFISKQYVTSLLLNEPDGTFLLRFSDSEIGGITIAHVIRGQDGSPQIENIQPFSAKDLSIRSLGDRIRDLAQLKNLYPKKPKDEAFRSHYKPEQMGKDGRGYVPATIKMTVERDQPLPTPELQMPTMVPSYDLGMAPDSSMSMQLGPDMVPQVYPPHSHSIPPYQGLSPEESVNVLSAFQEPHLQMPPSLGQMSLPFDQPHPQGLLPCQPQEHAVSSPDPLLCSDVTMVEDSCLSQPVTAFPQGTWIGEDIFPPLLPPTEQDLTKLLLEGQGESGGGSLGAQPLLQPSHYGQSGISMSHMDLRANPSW

[14] = biological target: T1, Signal transducer and activator of transcription 3; experiment: Inhibition of STAT3 phosphorylation at S727 residue in human SB-590885-sensitive 451Lu cells measured after 12 hrs by Western blot analysis; details: dose 10-25 µM; summary of the method: as §1
[15] = biological target: T1, Signal transducer and activator of transcription 3; experiment: Inhibition of STAT3 phosphorylation at Y705 residue in human SB-590885-sensitive 451Lu cells measured after 12 hrs by Western blot analysis; details: dose 10-25 µM; summary of the method: as §1
[16] = test system: A-375; experiment: Up regulation of p27kip1 expression in human A-375 cells measured after 24 hrs by Western blot analysis; assay type: functional, cell-based; details: dose 5-50 µM
Summary of the method: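 A375 cells treated overnight (same as cell-cycle treatment, 24 h) with different doses, then lysed and immunoblotted for p27kip1, PAX3 and Cyclin D1.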

[17] = test system: IGROV-1; experiment: Anticancer activity against human IGROV-1 cells assessed as cell growth inhibition at 10 uM measured after 48 hrs by SRB assay relative to control; assay type: functional; details: read-out: GI
Summary of the method: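 NCI 60-cell-line screen. Cells in RPMI with 5% FBS were plated at 5,000–40,000 cells/well by doubling time and preincubated 24 h at 37 °C. Compound was added at a single 10 µM for 48 h, then cells were fixed with cold TCA (10% final) and stained with 0.4% SRB. Absorbance at 515 nm gave percent growth versus untreated control and time-zero cells.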

[18] = biological target: T1, Signal transducer and activator of transcription 3; experiment: Inhibition of STAT3 phosphorylation at Y705 residue in human SB-590885-resistant MEL1617 cells at 10 to 25 uM measured after 12 hrs by Western blot analysis; assay type: cell-based; details: dose 10-25 µM; summary of the method: as §1
[19] = test system: A-375; experiment: Cell cycle arrest in human A-375 cells assessed as accumulation at G2-phase at 25 uM measured after 24 hrs by […] (reference value: 9.14 to 10.5%); assay type: functional
[20] = biological target: Signal transducer and activator of transcription 1-alpha/beta (Homo sapiens) (UniProt P42224); experiment: Inhibition of STAT1 phosphorylation at Y701 residues in human A-375 cells at 50 uM after 20 hrs by Western blotting analysis; assay type: cell-based; summary of the method: as §2
Sequence of Signal transducer and activator of transcription 1-alpha/beta (Homo sapiens) (P42224 whole entry): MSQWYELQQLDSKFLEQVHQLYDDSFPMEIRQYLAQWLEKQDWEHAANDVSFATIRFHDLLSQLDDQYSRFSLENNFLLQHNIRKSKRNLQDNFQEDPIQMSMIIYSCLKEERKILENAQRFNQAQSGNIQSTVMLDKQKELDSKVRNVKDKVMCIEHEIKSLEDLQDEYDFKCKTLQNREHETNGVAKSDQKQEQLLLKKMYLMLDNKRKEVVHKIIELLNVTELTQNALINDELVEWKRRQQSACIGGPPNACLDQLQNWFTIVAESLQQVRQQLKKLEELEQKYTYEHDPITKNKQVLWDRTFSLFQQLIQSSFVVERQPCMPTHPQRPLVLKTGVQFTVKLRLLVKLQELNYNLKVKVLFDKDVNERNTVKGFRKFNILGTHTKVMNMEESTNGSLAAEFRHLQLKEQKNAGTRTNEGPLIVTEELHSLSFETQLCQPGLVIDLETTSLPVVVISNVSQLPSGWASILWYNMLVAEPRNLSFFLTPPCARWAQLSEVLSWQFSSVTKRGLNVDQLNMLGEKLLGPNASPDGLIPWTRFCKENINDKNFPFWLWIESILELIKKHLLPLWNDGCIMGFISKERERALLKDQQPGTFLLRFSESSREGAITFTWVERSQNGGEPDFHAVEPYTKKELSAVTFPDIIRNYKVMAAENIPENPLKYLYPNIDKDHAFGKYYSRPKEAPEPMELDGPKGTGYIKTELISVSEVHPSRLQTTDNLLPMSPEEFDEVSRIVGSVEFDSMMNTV

[21] = biological target: T1, Signal transducer and activator of transcription 3; experiment: Inhibition of STAT3 in human SB-590885-resistant 451Lu cells assessed as reduction in PAX3 expression measured after 12 hrs by Western blot analysis; details: dose 10-25 µM; summary of the method: as §1

SMILES	inhibition [1]	IC50 [2]	Drug metabolism [3]	Activity [4]	IC50 [5]	inhibition [6]	IC50 [7]	inhibition [8]	IC50 [9]	inhibition [10]	inhibition [11]	inhibition [12]	inhibition [13]	inhibition [14]	inhibition [15]	Activity [16]	inhibition of growth at 10 µM [17]	inhibition [18]	Activity [19]	inhibition [20]	other results
C=CCn1c(SCC(=O)Nc2ccc(/C(C)=N\O)cc2)nnc1-c1cc(-c2ccccc2)nc2ccccc12	Dose-dependent effect	54.4 µM	15%	12.3%	4.7 µM	Dose-dependent effect	10.8 µM	inactive	7.7 µM	inactive	Dose-dependent effect	Active	inactive	Dose-dependent effect	Dose-dependent effect	Dose-dependent effect	76%	Active	11.2%	inactive	inhibition [21]: Dose-dependent effect
C=CCn1c(SCC(=O)Nc2ccc(/C(C)=N\O)cc2)nnc1-c1cc(-c2ccc(Cl)cc2)nc2ccccc12	Dose-dependent effect	200 µM	15%	21.4%	17 µM	Dose-dependent effect	54.1 µM	inactive	1.9 µM	inactive	Dose-dependent effect	Active	inactive	Dose-dependent effect	Dose-dependent effect	Dose-dependent effect	100%	Active	15.7%	inactive	inhibition [21]: Dose-dependent effect
